For one data set, the system named is normal cell lines. The following applies: cited from earlier work.
Data set [1] deals with α-Glucosidase (derived from Saccharomyces cerevisiae; EC3.2.1.20) (Saccharomyces cerevisiae, UniProt P53341). Description: In vitro α-glucosidase inhibitory study. Format: biochemical.
Data set [2] has as its target T1, α-glucosidase (Saccharomyces cerevisiae, UniProt P53341). The experiment in a line: Kinetic studies of α-glucosidase. In kind it is biochemical.
The next data set relates to male Wistar rats. The experiment in a line: In vivo hypoglycemic activity assay. Set-up: species or system rat. The following applies: for blood glucose effect (area under curve) vs negative control: sucrose 7.5 g/kg, one-way ANOVA. A digest of the protocol: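 Sucrose 7.5 g/kg was given 30 min later. Tail-vein glucose measured by glucometer at 0, 30, 45, 60 and 120 min. Area under curve compared by one-way ANOVA; mean ± SD.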

The target of data set [3] is T1, α-glucosidase. Description: Fluorescence spectroscopy measurements. In kind it is binding. As to conditions: 0–500 nM, excitation 280 nm, phosphate buffer pH 6.8. Put shortly: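 Fixed amount of yeast α-glucosidase in 3.0 ml with test compound at 0–500 nM, equilibrated 10 min. Steady-state emission spectra recorded 300–500 nm with excitation at 280 nm in a 1.0 cm quartz cell. Buffer-only spectra without enzyme subtracted as background.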

The target of data set [4] is T1, α-glucosidase. The experiment in a line: Thermodynamic analysis of the binding of compound 8g to α-glucosidase. Put shortly: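 Fluorescence intensity of yeast α-glucosidase at 340 nm followed over 298–338 K, with or without test compound (pH 6.8), under a two-state N↔U model. Denatured fraction, apparent K and ΔG° = −RT ln K were calculated, then fitted to the integrated Gibbs–Helmholtz equation (ΔCp 11.6 kJ/mol K). This gave Tm (half-denatured), ΔH°m and ΔS°m, with ΔH = TmΔS.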

Data set [5] deals with T1, α-glucosidase. As to conditions: read-out: α-glucosidase IC50; Fig. 1; cited from earlier work.
Data set [6] deals with T1, α-glucosidase. The following applies: kinetic studies; cited from earlier work.
For data set [7] the following is noted: cited from earlier work.

Entries after “also recorded” stand apart in the source; their conditions may differ.

T1 sequence (P53341 whole entry): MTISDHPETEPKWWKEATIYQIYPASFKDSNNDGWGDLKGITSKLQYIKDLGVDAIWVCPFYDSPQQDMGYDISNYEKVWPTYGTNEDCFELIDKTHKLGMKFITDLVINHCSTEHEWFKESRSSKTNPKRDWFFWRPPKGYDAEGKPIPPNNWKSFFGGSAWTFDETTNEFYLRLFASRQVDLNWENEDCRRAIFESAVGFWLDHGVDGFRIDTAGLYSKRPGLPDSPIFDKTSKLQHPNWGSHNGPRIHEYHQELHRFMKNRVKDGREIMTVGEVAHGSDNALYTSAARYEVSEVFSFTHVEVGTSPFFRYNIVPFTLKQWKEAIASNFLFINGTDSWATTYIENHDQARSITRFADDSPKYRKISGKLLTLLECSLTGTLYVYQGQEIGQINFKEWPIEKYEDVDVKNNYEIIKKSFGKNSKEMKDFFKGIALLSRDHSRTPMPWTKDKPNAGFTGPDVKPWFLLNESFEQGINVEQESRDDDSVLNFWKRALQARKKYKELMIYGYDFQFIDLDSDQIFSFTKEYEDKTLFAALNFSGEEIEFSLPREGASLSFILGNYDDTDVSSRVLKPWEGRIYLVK
α-Glucosidase (derived from Saccharomyces cerevisiae; EC3.2.1.20), sequence (P53341 whole entry): as above

Turning to `O=C(NN=Cc1cn(-c2ccccc2)nc1-c1ccc([N+](=O)[O-])cc1)c1cc2ccccc2o1` [B, N’-((3-(4-nitrophenyl)−1-phenyl-1H-pyrazol-4-yl)methylene)benzofuran-2-carbohydrazide], the “cytotoxicity to normal cell lines” value in the data set with normal cell lines was “non-toxic”.
Usually IC50 stands for the concentration that inhibits the measured activity by half. Regarding `O=C(NN=CC(O)C(O)C(O)C(O)CO)c1cc(-c2ccccc2)[nH]n1` (stereo not drawn) [Compound 8a, N’-(2,3,4,5,6-Pentahydroxyhexylidene)−5-phenyl-1H-pyrazole-3-carbohydrazide], the IC50 in data set [1] was 1.2 µM.
As for `O=C(NN=CC(O)C(O)C(O)C(O)CO)c1cc(-c2ccccc2F)[nH]n1` (stereo not drawn) [Compound 8b, 5-(2-Fluorophenyl)-N’-(2,3,4,5,6-pentahydroxyhexylidene)−1H-pyrazole-3-carbohydrazide], in data set [1], the IC50 was determined as 53.9 ± 1.2 µM.
The same measure, in the same setting: then `O=C(NN=CC(O)C(O)C(O)C(O)CO)c1cc(-c2ccccc2Cl)[nH]n1` (stereo not drawn) [Compound 8c, 5-(2-Chlorophenyl)-N’-(2,3,4,5,6-pentahydroxyhexylidene)−1H-pyrazole-3-carbohydrazide], with 4.2 ± 0.1 µM; and `O=C(NN=CC(O)C(O)C(O)C(O)CO)c1cc(-c2ccc(F)cc2)[nH]n1` (stereo not drawn) [Compound 8d, 5-(4-Fluorophenyl)-N’-(2,3,4,5,6-pentahydroxyhexylidene)−1H-pyrazole-3-carbohydrazide], with 60.6 ± 1 µM; and `O=C(NN=CC(O)C(O)C(O)C(O)CO)c1cc(-c2ccc(Cl)cc2)[nH]n1` (stereo not drawn) [Compound 8e, 5-(4-Chlorophenyl)-N’-(2,3,4,5,6-pentahydroxyhexylidene)−1H-pyrazole-3-carbohydrazide], with 1 µM.
Take `O=C(NN=CC(O)C(O)C(O)C(O)CO)c1cc(-c2ccc(Br)cc2)[nH]n1` (stereo not drawn) [Compound 8f, 5-(4-Bromophenyl)-N’-(2,3,4,5,6-pentahydroxyhexylidene)−1H-pyrazole-3-carbohydrazide]: it took 35.2 ± 0.5 µM to reach half-maximal inhibition in data set [1] (IC50).
Usually Ki stands for the equilibrium dissociation constant of an inhibitor or competing ligand from its target. As to `O=C(NN=CC(O)C(O)C(O)C(O)CO)c1cc(-c2ccc(Cl)cc2Cl)[nH]n1` (stereo not drawn) [Compound 8g, 5-(2,4-Dichlorophenyl)-N’-(2,3,4,5,6-pentahydroxyhexylidene)−1H-pyrazole-3-carbohydrazide], the half-maximal inhibitory concentration (IC50) in data set [1] is 0.5 µM. For the same compound, the “inhibition of α-glucosidase, times more potently than acarbose” value in [1] (relative to acarbose) worked out at 1500 times. Also, the affinity on α-glucosidase [2] corresponds to a Ki of 0.46 µM. At α-glucosidase [2] (Lineweaver-Burk plot: Km increased, Vmax unchanged), the type of inhibition entry is listed as “competitive manner; also recorded: competitive inhibitor”. Also, the “blood sugar levels in rats” value in the data set on male Wistar rats (doses comparable to acarbose) was “capable of lowering blood sugar levels; also recorded: effectively reduced”. The “blood glucose effect (area under curve) vs negative control” value in the data set with male Wistar rats (rat, oral 2.5 mg/kg) is “did not significantly differ”; with male Wistar rats (rat, oral 5 mg/kg, p-value < 0.05) it was “significantly different”; in the data set on male Wistar rats (rat, oral 10 mg/kg, p-value < 0.05), “significantly different”. Moreover, in the data set with male Wistar rats (rat, oral, sucrose tolerance test), the “effectiveness of 5 and 10 mg/kg doses vs each other and vs acarbose (5 mg/kg)” value was “did not significantly differ”. The “fluorescence intensity of α-glucosidase” value on α-glucosidase [3] is on record as “increased intensity”. Besides, the “shift in the emission wavelength (λmax 340 nm)” value at α-glucosidase [3] was “did not show significant shift”. In addition, the “Tm of α-glucosidase” value at α-glucosidase [4] (60 nM compound) is given as 314 K; on α-glucosidase [4] (250 nM compound), 309 K; at α-glucosidase [4] (500 nM compound) it was 304 K. The “ΔSm° of α-glucosidase denaturation” value on α-glucosidase [4] (60 nM compound) is 328.6 J mol^−1 K^−1; on α-glucosidase [4] (250 nM compound), 466.9 J mol^−1 K^−1; at α-glucosidase [4] (500 nM compound) it was 516.4 J mol^−1 K^−1. The “ΔHm° of α-glucosidase denaturation” value at α-glucosidase [4] (500 nM compound) is 37.55 kcal/mol.
The compound `O=C(NN=CC(O)C(O)C(O)C(O)CO)c1cc(-c2ccc([N+](=O)[O-])cc2)[nH]n1` (stereo not drawn) [Compound 8h, 5-(4-Nitrophenyl)-N’-(2,3,4,5,6-pentahydroxyhexylidene)−1H-pyrazole-3-carbohydrazide] registered a 50% inhibitory concentration (IC50) in data set [1] of 80.5 ± 0.7 µM.
`Cc1cccc(-c2cc(C(=O)NN=CC(O)C(O)C(O)C(O)CO)n[nH]2)c1` (stereo not drawn) [Compound 8i, N’-(2,3,4,5,6-Pentahydroxyhexylidene)−5-(m-tolyl)−1H-pyrazole-3-carbohydrazide] yielded an IC50 in data set [1] of 12.1 ± 0.5 µM.
With `Cc1ccc(-c2cc(C(=O)NN=CC(O)C(O)C(O)C(O)CO)n[nH]2)cc1` (stereo not drawn) [Compound 8j, N’-(2,3,4,5,6-Pentahydroxyhexylidene)−5-(p-tolyl)−1H-pyrazole-3-carbohydrazide], in data set [1], the IC50 worked out at 36.4 ± 0.2 µM.
As to `COc1cccc(-c2cc(C(=O)NN=CC(O)C(O)C(O)C(O)CO)n[nH]2)c1` (stereo not drawn) [Compound 8k, 5-(3-Methoxyphenyl)-N’-(2,3,4,5,6-pentahydroxyhexylidene)−1H-pyrazole-3-carbohydrazide], the midpoint of inhibition in data set [1], the IC50, lay at 2.3 µM.
In data set [1], `COc1ccc(-c2cc(C(=O)NN=CC(O)C(O)C(O)C(O)CO)n[nH]2)cc1` (stereo not drawn) [Compound 8l, 5-(4-Methoxyphenyl)-N’-(2,3,4,5,6-pentahydroxyhexylidene)−1H-pyrazole-3-carbohydrazide] returned an IC50 of 2.3 µM.
`COc1ccc(-c2cc(C(=O)NN=CC(O)C(O)C(O)C(O)CO)n[nH]2)cc1OC` (stereo not drawn) [Compound 8m, 5-(3,4-Dimethoxyphenyl)-N’-(2,3,4,5,6-pentahydroxyhexylidene)−1H-pyrazole-3-carbohydrazide] registered a half-maximal inhibitory concentration (IC50) in data set [1] of 438.6 ± 0.1 µM.
Consider `O=C(Cn1c(-c2ccc(Cl)cc2)nc2ccccc2c1=O)NN=Cc1cn(-c2ccccc2)nc1-c1ccc(Br)cc1` [E, N’-((3-(4-bromophenyl)−1-phenyl-1H-pyrazol-4-yl)methylene)−2-(2-(4-chlorophenyl)−4-oxoquinazolin-3(4H)-yl)acetohydrazide], for which, on α-glucosidase [5], the IC50 was 60.5 µM. Moreover, the “mechanism of α-glucosidase inhibition” value on α-glucosidase [6] is reported as “competitive mechanism”.
Turning to `COc1ccc(/C=C/c2cc(O)cc(OC3OC(CO)C(O)C(O)C3O)c2)cc1O` (stereo not drawn) [F, 2-(3-hydroxy-5-((E)−3-hydroxy-4-methoxystyryl)phenoxy)−6-(hydroxymethyl)tetrahydro-2H-pyran-3,4,5-triol], in [7], the bioavailability entry was “very low” and the toxic effects entry was “no toxic effects”.
In the case of `O=C(NNC1OC(CO)C(O)C(O)C1O)c1cc(-c2ccccc2)on1` (stereo not drawn) [H, 5-phenyl-N’-(3,4,5-trihydroxy-6-(hydroxymethyl)tetrahydro-2H-pyran-2-yl)isoxazole-3-carbohydrazide], at α-glucosidase [5], the half-maximal inhibitory concentration (IC50) was 292 µM.

Source of the values: paper PMC11929827 (Scientific Reports, 2025).
